Activity calls are given as the source filed them. The calls are words filed in the database; no cut-off is given here.
What was measured:
HeLa [1] = assay: Inhibition of TNFalpha-induced NFkappaB (unknown origin) activation expressed in human HeLa cells at 100 uM pre-incubated for 8 hrs followed by stimulation with TNFalpha for 8 hrs by luciferase reporter assay; assay type: cell-based
Procedure, shortened: (§1)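 HeLa cells transiently transfected 48 h with NF-κB-dependent luciferase reporter, pretreated 8 h with compounds (100 μM screen or indicated concentrations), then TNF-α (10 ng/ml) 8 h; luciferase activity read. Mean ± standard deviation, three independent experiments; compared with TNF-α-stimulated cells.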

Mus musculus [2] = assay: Antiinflammatory activity in Kunming mouse assessed as inhibition of xylene-induced ear edema at 100 mg/kg, po administered 1 hr before xylene challenge measured after 30 mins relative to vehicle treated control; assay type: functional
Mus musculus [3] = assay: Antiinflammatory activity in Kunming mouse assessed as inhibition of xylene-induced ear edema at 100 mg/kg, po administered 2 hrs before xylene challenge measured after 30 mins relative to vehicle treated control; assay type: functional
Mus musculus [4] = assay: Antiinflammatory activity in Kunming mouse assessed as inhibition of xylene-induced ear edema at 100 mg/kg, po administered 3 hrs before xylene challenge measured after 30 mins relative to vehicle treated control; assay type: functional
Mus musculus [5] = assay: Antiinflammatory activity in Kunming mouse assessed as inhibition of xylene-induced ear edema at 100 mg/kg, po administered 4 hrs before xylene challenge measured after 30 mins relative to vehicle treated control; assay type: functional
Mus musculus [6] = assay: Antiinflammatory activity in Kunming mouse assessed as inhibition of xylene-induced ear edema at 100 mg/kg, po administered 5 hrs before xylene challenge measured after 30 mins relative to vehicle treated control; assay type: functional
Mus musculus [7] = assay: Antiinflammatory activity in Kunming mouse assessed as inhibition of xylene-induced ear edema at 100 mg/kg, po administered 6 hrs before xylene challenge measured after 30 mins relative to vehicle treated control; assay type: functional
Mus musculus [8] = assay: Antiinflammatory activity in Kunming mouse assessed as inhibition of xylene-induced ear edema at 100 mg/kg, ip administered 0.5 hrs before xylene challenge measured after 30 mins relative to vehicle treated control; assay type: functional
Procedure, shortened: (§2)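 Xylene-induced ear edema, Kunming mice (18-22 g), 8 per group; drug-treated, indomethacin and normal control groups; single i.p. dose. Edema reported in mg (mean ± SEM), inhibition rate (%) vs DMSO vehicle group; p<0.05 vs vehicle.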

Mus musculus [9] = assay: Antiinflammatory activity in Kunming mouse assessed as inhibition of xylene-induced ear edema at 50 mg/kg, po administered 6 hrs before xylene challenge measured after 30 mins relative to vehicle treated control; assay type: functional
Procedure, shortened: (§3)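 Kunming mice (18-22 g), xylene ear edema; compound given orally at 1, 2, 3, 4, 5 or 6 h before xylene application. Inhibition (%) vs vehicle control group at the corresponding time; p<0.05 vs vehicle.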

HeLa [10] = assay: Inhibition of TNFalpha-induced NFkappaB (unknown origin) activation expressed in human HeLa cells pre-incubated for 8 hrs followed by stimulation with TNFalpha for 8 hrs by luciferase reporter assay; assay type: cell-based; procedure, shortened: as §1
HeLa [11] = assay: Cytotoxicity against human HeLa cells assessed as cell viability at 100 uM after 24 hrs by MTT assay; assay type: cell-based
Procedure, shortened: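 HeLa cells treated with compounds at indicated concentrations for 24 h; viability by MTT. Mean ± standard deviation of three independent experiments.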

Mus musculus [12] = assay: Antiinflammatory activity in Kunming mouse assessed as inhibition of xylene-induced ear edema at 50 mg/kg, ip administered 0.5 hrs before xylene challenge measured after 30 mins relative to vehicle treated control; assay type: functional; procedure, shortened: as §2
Mus musculus [13] = assay: Antiinflammatory activity in Kunming mouse assessed as inhibition of xylene-induced ear edema at 50 mg/kg, po administered 1 hr before xylene challenge measured after 30 mins relative to vehicle treated control; assay type: functional; procedure, shortened: as §3
Mus musculus [14] = assay: Antiinflammatory activity in Kunming mouse assessed as inhibition of xylene-induced ear edema at 50 mg/kg, po administered 2 hrs before xylene challenge measured after 30 mins relative to vehicle treated control; assay type: functional; procedure, shortened: as §3
Mus musculus [15] = assay: Antiinflammatory activity in Kunming mouse assessed as inhibition of xylene-induced ear edema at 50 mg/kg, po administered 3 hrs before xylene challenge measured after 30 mins relative to vehicle treated control; assay type: functional; procedure, shortened: as §3
Mus musculus [16] = assay: Antiinflammatory activity in Kunming mouse assessed as inhibition of xylene-induced ear edema at 50 mg/kg, po administered 4 hrs before xylene challenge measured after 30 mins relative to vehicle treated control; assay type: functional; procedure, shortened: as §3
Mus musculus [17] = assay: Antiinflammatory activity in Kunming mouse assessed as inhibition of xylene-induced ear edema at 50 mg/kg, po administered 5 hrs before xylene challenge measured after 30 mins relative to vehicle treated control; assay type: functional; procedure, shortened: as §3

`COc1ccc(Oc2nn3c(C(N)=O)nnc3c3ccccc23)cc1` was tested, and the inhibition (HeLa [1]) was “Active”.

`NC(=O)c1nnc2c3ccccc3c(Oc3ccccc3F)nn12` was tested, and the inhibition (HeLa [1]) was “Active”.

Work on `COc1ccc2c(c1)c(CC(=O)O)c(C)n2C(=O)c1ccc(Cl)cc1` [INDOMETHACIN] yielded an inhibition in vivo at 100 mg/kg (Mus musculus [2]) of 19.1%, an inhibition in vivo at 100 mg/kg (Mus musculus [3]) of 22.5% and an inhibition in vivo at 100 mg/kg (Mus musculus [4]) of 27.7%. For the same compound, the inhibition in vivo at 100 mg/kg (Mus musculus [5]) was 63.4%, the inhibition in vivo at 100 mg/kg (Mus musculus [6]) was 53.5% and the inhibition in vivo at 100 mg/kg (Mus musculus [7]) was 29.6%. The inhibition in vivo at 100 mg/kg (Mus musculus [8]) was 59.2%.

With `NC(=O)c1nnc2c3ccccc3c(Oc3ccc(Cl)cc3)nn12` the inhibition (HeLa [1]) was “Active”.

With `NC(=O)c1nnc2c3ccccc3c(Oc3cccc(F)c3)nn12` the inhibition (HeLa [1]) was “Active”.

In the case of `Cc1ccccc1Oc1nn2c(C(N)=O)nnc2c2ccccc12`, the inhibition (HeLa [1]) is reported as “Active”.

`NC(=O)c1nnc2c3ccccc3c(Oc3ccc(Br)cc3)nn12` was tested, and the inhibition (HeLa [1]) was “Active”.

With `Cc1cccc2c3c(ccc12)C1=C(C(=O)C3=O)[C@@H](C)CO1` the inhibition (HeLa [1]) was “Active”.

In the case of `NC(=O)c1nnc2c3ccccc3c(Oc3ccc(F)cc3)nn12`, the inhibition (HeLa [1]) is reported as “Active”.

`Cc1cccc(Oc2nn3c(C(N)=O)nnc3c3ccccc23)c1` was tested, and the inhibition in vivo at 50 mg/kg (Mus musculus [9]) was 8.19%, the inhibition (HeLa [1]) was “Active” and the inhibition (HeLa [10]) was “Dose-dependent effect”. The Activity (HeLa [11]) was “Non-toxic”, the inhibition in vivo at 50 mg/kg (Mus musculus [12]) was 58.2% and the inhibition in vivo at 50 mg/kg (Mus musculus [13]) was 5.63%. For the same compound, the inhibition in vivo at 50 mg/kg (Mus musculus [14]) was 8.92%, the inhibition in vivo at 50 mg/kg (Mus musculus [15]) was 22.7% and the inhibition in vivo at 50 mg/kg (Mus musculus [16]) was 38.9%. It also gave an inhibition in vivo at 50 mg/kg (Mus musculus [17]) of 22.4%.

With `Cc1ccc(Oc2nn3c(C(N)=O)nnc3c3ccccc23)cc1` the inhibition (HeLa [1]) was “Active”.

`NC(=O)c1nnc2c3ccccc3c(Oc3cccc(Cl)c3)nn12` was tested, and the inhibition (HeLa [1]) was “Active”.

In the case of `NC(=O)c1nnc2c3ccccc3c(Oc3ccc(Cl)cc3Cl)nn12`, the inhibition (HeLa [1]) is reported as “Active”, the inhibition (HeLa [10]) is reported as “Dose-dependent effect” and the Activity (HeLa [11]) is reported as “Toxic”.
